Compound activity deposited in PubChem BioAssay by several laboratories.
In the library only some 1.7% were active in any assay of this set; here they are far more common.
Vif imaging – HIV Vif self-association inhibitors, primary screen, imaging, HEK293T, single point | AID 602346, 2012 | inhibition, % at 7.49 µM | HEK293T cells, Vif self-association by quenched fluorescence, 24 h | 340,000 tested, 0.35% active; in the data active means inhibition above about 50%, passing the limit was not always enough; inconclusive means no clear call, values can overlap the other calls; inactive means below about 31%
Myeloid diff MLP – induction of myeloid progenitor differentiation, primary screen, cell-based, flow cytometry, MLPCN library. calls only at 10 µM. 360,000 tested, 1% active. ER-HoxA9 myeloid progenitors, lysozyme-GFP differentiation. AID 624256, 2012;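 active means normalized GFP-positive differentiation at or above the plate's own cutoff, the solvent-only control mean plus 3 SD; inconclusive means no clear call, values can overlap the other calls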;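 further: cells exposed to compound for four days before flow analysis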
DSG3 Ab inh – inhibitors of pemphigus antibody binding to DSG3, primary screen, biochemical, bead-based, flow cytometry, scFv-GFP | Desmoglein-3 (Homo sapiens), P32926 | DSG3-coupled beads, scFv-anti-DSG3-GFP binding; hits give low values | binding (percent of control), % at 10 µM | 310,000 tested, 0.48% active | AID 588358, 2011;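 active means binding more than 3 SD below its plate's average and above zero; inconclusive means below that plate limit but binding exactly zero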;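 further: hits lower antibody fragment binding to DSG3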
T cell modulator – modulators of CD8 T cell-vesicle binding, primary screen, mouse 2C CD8+ T cells, flow cytometry; 2C CD8+ T cell-vesicle binding; hits give low values; response (vesicle binding), % at 7 µM; 330,000 tested, 0.068% active; AID 2052, 2009;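 active means response, share of CD8 T cells binding vesicles, and their 90th percentile fluorescence all below set limits, cut at about 80% in these data, passing the limit was not always enough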;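 further: values below 100% mean blocked vesicle binding to the CD8+ T cells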
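System: murine 2C transgenic CD8+ T lymphocytes; also added: QL9-loaded Drosophila micro-vesicles; times: binding 1.5 h at 37 °C; measured by: flow cytometry, PE anti-B7-1 (FL2) versus Alexa647 anti-CD8 (FL8), PFA-fixed; control set: Peptide-free naked vesicles (low) and QL9 vesicles with 0.7% DMSO vehicle (high)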
* = called active by the depositor; i = inactive; ? = inconclusive; . = no result given; + = active, no number.

SMILES	Vif imaging	Myeloid diff MLP	DSG3 Ab inh	T cell modulator
N#C/C(=C\c1ccc(N2CCOCC2)o1)C(=O)NCC1CCCO1 (stereo unspecified)	111*	i	95	227
CC(C)(C)OC(=O)N1CCC(Cc2cc(-c3cccnc3)no2)(C(=O)O)CC1	7	+	96	.
CC(=O)c1cc(CC=C(C)C)c(O)c(CC=C(C)C)c1O	64*	i	114	494
COC(=O)C1=C(C)C(c2ccc(OC)cc2OC)NC(=O)N1 (stereo unspecified)	2	i	103	152
O=C(CN1CCOCC1)OCCCC1CCCCC1	54*	i	98	524
COc1ccc(C(C)(O)c2nc(-c3ccc4c(c3)OCO4)cs2)cc1 (stereo unspecified)	1	i	.	.
Cc1csc(NC(=O)Cc2ccccc2Cl)n1	0	i	99	161
CS(=O)(=O)N(CC(=O)Nc1ccc(CC#N)cc1)c1ccc(C23CC4CC(CC(C4)C2)C3)cc1	5	+	84	252
N#C/C(C(=O)Nc1ccc(Cl)cc1)=C(/S)Nc1ccccc1	4	i	74*	42
COc1ccc(-c2ccc(/C=N/NC(=O)c3cccnc3)o2)c([N+](=O)[O-])c1	0	+	i	.
CC1(Cc2cc(Cl)ccc2C(F)(F)F)C(=O)Nc2ccc(S(=O)(=O)NC3CCCCC3)cc21 (stereo unspecified)	70*	i	.	.
O=C(O)Cc1sc(Nc2ccccc2)nc1-c1cccs1	?	+	107	410
COc1ccccc1CNC(=O)c1cccc(S(=O)(=O)N(C)c2ccccc2)c1	5	i	103	215
N=C1C(c2ccccc2)=C(O)CN1NC(=O)c1ccccc1	9	+	113	182
O=C(COC(=O)/C=C/c1ccc(Cl)cc1)Nc1ccc2c(c1)OCCO2	-9	i	85	148
CCOc1cc(OCC)cc(C(=O)N2CCC[C@H]2C(=O)N2CCC[C@H]2C(=O)N(C)Cc2ccccc2)c1	.	i	.	.
C[C@@H]1CN([C@H](C)CO)C(=O)CCCn2nncc2CO[C@@H]1CN(C)S(=O)(=O)c1ccc(-n2cccn2)cc1	-2	i	99	.
O=C(CSc1ccccc1)N1CCN(c2ccc(F)cc2)CC1	-12	i	110	971
COC(=O)N1CCCCC1c1cc(C(=O)Nc2ccc(OC)cc2C)no1 (stereo unspecified)	-2	i	.	.
O=C(NC(=S)Nc1ccc(NC(=O)c2cccs2)cc1)c1ccco1	0	i	105	0
COc1ccc(CN(C)C(=O)/C=C/[C@H]2O[C@@H](n3cc(C)c(=O)[nH]c3=O)C[C@@H]2O)cc1OC	3	i	.	.
CCOC(=O)CC(=O)CSc1nc(-c2cccnc2)cc(C)c1C#N	0	i	.	666
N#Cc1c(-c2ccc(Cl)cc2)ccn2nc(CCC(=O)O)nc12	12	i	103	169
O=C(NCCc1nc(-c2ccccc2Cl)no1)c1ccccc1	11	i	97	360
Nc1cccc(-c2nc3cc(S(=O)(=O)c4ccc5oc(-c6cccc(N)c6)nc5c4)ccc3o2)c1	5	i	77*	475
SMILES	Vif imaging	Myeloid diff MLP	DSG3 Ab inh	T cell modulator
CC1(C)Cc2nc3sc4c(OCc5ccccc5)ncnc4c3cc2CO1	-3	i	110	483
CNc1ncc(C(=O)c2ccc(Cl)c(Cl)c2)s1	-1	i	93	789
O=C(NNC(=O)c1cc([N+](=O)[O-])ccc1Cl)c1cccnc1	-9	i	103	551
CC(=O)Nc1cccc(-c2ccnc3c2CC(C(=O)NCc2cccc(Cl)c2)O3)c1 (stereo unspecified)	-11	+	.	.
CC(=O)Nc1ccc(NC(=O)c2ccc(S(=O)(=O)N(C)c3ccccc3)cc2)cc1	-3	i	.	370
CCN=C1S/C(=C\c2ccc(N3CCOCC3)cc2C)C(=O)N1CC	9	i	101	297
O=C(Nc1ccccc1)c1ccccc1OCc1ccc(S(=O)(=O)N2CCOCC2)cc1	5	i	67*	211
COc1ccc(NC(=O)Nc2ccccc2C)c(OC)c1	2	i	105	177
COc1ccc(CNC(=O)CN2C(=O)c3ccccc3C2=O)cc1	-2	i	105	63
Cc1ccc(S(=O)(=O)N(C)C)cc1NC(=O)C1CCCCC1	-6	i	63*	634
O=C(/C=C/c1ccc2c(c1)OCO2)NCCS(=O)(=O)N1CCN(c2ccccc2)CC1	4	i	104	.
Cc1nc2ncccn2c1-c1csc(NCc2ccco2)n1	4	+	.	230
CC(C)C[C@H]1CN([C@@H](Cc2ccccc2)CN2CCC[C@H]2CN2C(=O)C(=O)NC[C@@H]2Cc2ccc(O)cc2)C(=O)C(=O)N1CCc1ccccc1	.	i	.	.
COc1ccc(C(=O)CCC(C)(C)[N+](=O)[O-])cc1OC	3	i	.	60*
O=c1sc(N2CCN(c3ccc(F)cc3)CC2)nc2ccsc12	68*	i	79*	222
Cc1cc(C)nc(NC(=S)Nc2cccc(Cl)c2Cl)c1	3	+	908	387
CN(C)CCCN1C(=O)c2cccc3c(Br)ccc(c23)C1=O	-6	i	98	107
O=C(Nc1nc(-c2ccccc2)c(-c2ccccc2)s1)c1ccc(S(=O)(=O)N2CCCC2)cc1	0	i	82*	553
CC(C)C[C@H]1CNC(=S)N1CC1CCCN1C[C@H](Cc1ccc(O)cc1)N1C[C@H](Cc2ccccc2)N(CC2CCCCCC2)C1=S (stereo partly specified)	.	i	96	.
COc1ccccc1-c1cncc(NC(C)=O)n1	5	i	.	.
CNc1cccnc1C=NNC(N)=S	-18	.	90	.
CN(c1ccc(C(=O)NC2CC3CCC2C3)cc1)S(C)(=O)=O (stereo unspecified)	2	i	6.6*	455
CCSC1=C(C#N)C(c2ccc(OC)c(OC)c2)CC(=O)N1 (stereo unspecified)	31	i	.	209
C=CCNc1ncnc2c1ncn2C1OC(CO)C(O)C1O (stereo unspecified)	60*	i	95	395
CCOC(=O)c1ccccc1NS(=O)(=O)c1ccc(OCC)cc1	-1	+	102	415
C#CCOCCOCCOCCNc1nc(N2CCN(C(=O)CCCCCCCCCCNC(=O)[C@H]([C@@H](C)CC)n3cc(CCCCCN)nn3)CC2)nc(N2CCN(C(=O)CCCCCCCCCCNC(=O)[C@@H]([C@H](C)CC)n3cc(CCCCCN)nn3)CC2)n1	.	.	.	358
Cc1ccc(NC(=S)N/N=C2\CCCCC2C)cc1 (stereo unspecified)	-5	+	103	740
S=C1NC2=C(CCCC2=C2SCCCS2)C(c2ccccc2)N1 (stereo unspecified)	11	i	109	170
O=C(NCC1CCCO1)c1ccc2c(c1)C(=O)N(c1cccc([N+](=O)[O-])c1)C2=O (stereo unspecified)	14	?	41*	160
COc1ccc(NC(=O)CSc2ccc3c4c(cccc24)C(=O)c2ccccc2-3)cc1	i	+	137	692
